Activity calls are given as the source filed them.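 Rule for the calls, unless noted: active = viability at or under a set limit in both replicates, limit being median viability minus 3 SD (cut at about 48% in these data, passing the limit was not always enough); inconclusive = at or under the limit in just one replicate; inactive = at or above the limit in both replicates.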
Key:
[1] = reducers of endogenous Her2 protein level, primary screen, SKBR3 breast tumor cells, AlphaScreen, ATP viability (AID 461;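 active = Her2 level under about 52% in both replicate screens, with viability over 70% of control, limit read from the data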;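 for Her2 level: lower value means less Her2 protein in the cells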;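 for viability: percent of carrier control wells set as 100% viability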); details: 18-24 h, measured here: SKBR3 viability, ATP luminescence, at 10 µM
[2] = molecular target: Receptor tyrosine-protein kinase erbB-2 (Homo sapiens) (UniProt P04626); test: as above; details: 18-24 h, at 10 µM, stronger effect = lower value
[3] = SK-BR-3 cell growth inhibitors, pilot screen, 24 h, human (AID 572;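 active = viability at or below 10% of carrier control in both of two separate runs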;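 note: compound exposure lasted between 18 and 24 h rather than exactly 24 h; 100% = carrier-treated control wells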); details: SK-BR-3 viability, CellTiter-Glo luminescence, at 10 µM, stronger effect = lower value
[4] = HUVEC growth inhibition – cell-based, human, primary screen (AID 575;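 active = viability at or below 30% in both replicate assays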;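 note: 100% = median of untreated cell wells with 0.1% DMSO on each plate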); details: HUVEC proliferation, CellTiter-Glo luminescence, 72 h; at 10 µM; stronger effect = lower value
Outline: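 Test system: HUVEC primary cells. Quantity: 1250 endothelial cells in each well. Dosing: single-point 10 µM, DMSO 0.1% final. Incubation: 72 h treatment at 37 °C. Measured by: CTG luminescence. Control set: DMSO cell controls and MePR drug controls. Plate: collagen-coated 384-well format.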

[5] = growth inhibitors of H69AR lung tumor, primary screen, human, duplicate replicates (AID 580); details: H69AR lung tumor cells viability, ATP luminescence, 72 h; at 10 µM; stronger effect = lower value;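 note: 100% = mean luminescence of untreated wells and 0% = no signal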
[6] = reversal of MRP1-mediated doxorubicin resistance, pilot screen, H69AR cells, doxorubicin co-treatment (AID 601;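 active = viability loss from added drug above about 55%, and viability with drug at most 40%, in both replicates, limit read from the data, passing the limit was not always enough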); details: CellTiter-Glo, 72 h, at 10 µM; for differential viability (reversal): stronger effect = higher value
[7] = 384-well plate pilot, post-Golgi transport modulator project, inhibition of yeast transport mutant growth (AID 636; in the data active = inhibition above about 31%); details: absorbance 615 nm, about 18 h, stronger effect = higher value
[8] = growth suppression of yeast trafficking mutant, preliminary HTS, modulators of trafficking downstream of Golgi apparatus project, 1536-format plate, OD 615 nm (AID 637; in the data active = inhibition above about 30%); details: yeast transport mutant growth, absorbance 615 nm, 18 h; stronger effect = higher value
[9] = H69AR cells + 2 uM doxorubicin, measured here: viability with 2 uM doxorubicin, stronger effect = lower value
[10] = H69AR cells, compound alone cytotoxicity

Sequence of Receptor tyrosine-protein kinase erbB-2 (Homo sapiens) (P04626 whole entry, looked up): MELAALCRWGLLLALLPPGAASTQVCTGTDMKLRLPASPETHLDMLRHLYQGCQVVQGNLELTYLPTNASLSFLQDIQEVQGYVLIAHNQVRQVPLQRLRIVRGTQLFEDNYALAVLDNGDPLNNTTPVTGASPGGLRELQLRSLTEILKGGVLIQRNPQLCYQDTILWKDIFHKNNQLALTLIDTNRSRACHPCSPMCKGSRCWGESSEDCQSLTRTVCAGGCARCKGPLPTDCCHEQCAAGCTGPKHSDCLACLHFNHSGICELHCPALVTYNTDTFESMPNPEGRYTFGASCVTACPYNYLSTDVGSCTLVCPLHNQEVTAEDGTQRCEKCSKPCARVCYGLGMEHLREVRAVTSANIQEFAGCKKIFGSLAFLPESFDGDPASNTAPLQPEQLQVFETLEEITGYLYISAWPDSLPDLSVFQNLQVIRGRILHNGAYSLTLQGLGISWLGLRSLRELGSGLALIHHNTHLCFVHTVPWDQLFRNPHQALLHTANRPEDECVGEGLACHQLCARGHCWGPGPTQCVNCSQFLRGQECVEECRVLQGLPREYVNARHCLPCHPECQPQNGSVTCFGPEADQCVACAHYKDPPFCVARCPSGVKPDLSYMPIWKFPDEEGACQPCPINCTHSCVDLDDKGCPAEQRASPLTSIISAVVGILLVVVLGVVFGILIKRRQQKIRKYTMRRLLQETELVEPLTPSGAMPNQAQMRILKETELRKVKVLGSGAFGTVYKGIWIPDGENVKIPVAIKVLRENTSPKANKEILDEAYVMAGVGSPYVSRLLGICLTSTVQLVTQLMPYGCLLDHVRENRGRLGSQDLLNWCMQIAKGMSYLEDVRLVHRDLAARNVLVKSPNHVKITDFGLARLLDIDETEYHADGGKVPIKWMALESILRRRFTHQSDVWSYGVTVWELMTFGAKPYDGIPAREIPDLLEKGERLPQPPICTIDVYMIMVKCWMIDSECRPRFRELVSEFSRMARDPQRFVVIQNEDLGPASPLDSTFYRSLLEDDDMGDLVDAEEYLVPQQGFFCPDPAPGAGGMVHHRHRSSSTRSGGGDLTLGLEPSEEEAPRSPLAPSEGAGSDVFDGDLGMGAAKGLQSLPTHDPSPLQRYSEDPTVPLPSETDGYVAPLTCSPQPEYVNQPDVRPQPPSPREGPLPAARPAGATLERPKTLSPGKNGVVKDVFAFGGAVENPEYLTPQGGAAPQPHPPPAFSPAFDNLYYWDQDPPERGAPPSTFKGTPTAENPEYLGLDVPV

| SMILES | viability [1] | Her2 level [2] | viability [3] | viability [4] | viability [5] | differential viability (reversal) ([6]; H69AR cells + 2 uM doxorubicin) | viability [6, 9] | viability [6, 10] | inhibition [7] | inhibition [8] |
| --- | --- | --- | --- | --- | --- | --- | --- | --- | --- | --- |
| CCC(Sc1nc(-c2ccccc2)c(C#N)c(=O)[nH]1)C(=O)Nc1cc(C)on1 (stereo not given) | 90.5% | 111% (inactive) | 90.5% (inactive) | 83% (inactive) | 101% (inactive) | 0.62% (inactive) | 101% | 101% | -1.54% (inactive) | -8.67% (inactive) |
| CCCC1(C(=O)OCC)NC(c2ccc(N(C)C)cc2)C2C(=O)N(c3ccccc3)C(=O)C21 (stereo not given) | 109% | 99% (inactive) | 109% (inactive) | 99.2% (inactive) | 97.2% (inactive) | 3.73% (inactive) | 93.5% | 97.2% | -7.11% (inactive) | -6.03% (inactive) |
| O=C(NC(C(=O)c1ccccc1)n1ccc(=O)[nH]c1=O)c1ccccc1 (stereo not given) | 98.5% | 99% (inactive) | 98.5% (inactive) | 98.8% (inactive) | 91.2% (inactive) | 6.79% (inactive) | 84.4% | 91.2% | -0.93% (inactive) | 23.1% (inactive) |
| O=c1ccc2cc3c([nH]c4ccc(Br)cc43)oc-2c1O | 146% | 87% (inactive) | 146% (inactive) | 91.7% (inactive) | 78.3% (inactive) | -3.78% (inactive) | 82.1% | 78.3% | -4.16% (inactive) | -3.81% (inactive) |
| O=C(NCc1ccc2c(c1)OCO2)c1ccccn1 | 98.5% | 107% (inactive) | 98.5% (inactive) | 92.8% (inactive) | 88.5% (inactive) | 3.29% (inactive) | 85.2% | 88.5% | -6.27% (inactive) | -12.1% (inactive) |
| COC(=O)COc1nc(C)c(Br)c(OC)n1 | 96.5% | 99% (inactive) | 96.5% (inactive) | 105% (inactive) | 116% (inactive) | 25.9% (inactive) | 90% | 116% | -3.95% (inactive) | 7.54% (inactive) |
| COc1ccccc1CNC(=O)N[C@@H](Cc1ccccc1)C(=O)O | 102% | 80% (inactive) | 102% (inactive) | 114% (inactive) | 93.2% (inactive) | 12.2% (inactive) | 81% | 93.2% | -5.81% (inactive) | 10.5% (inactive) |
| COCCCNC(=O)c1ccccc1NS(=O)(=O)c1ccc(C)cc1 | 91% | 98% (inactive) | 91% (inactive) | 92.1% (inactive) | 101% (inactive) | 9.35% (inactive) | 91.2% | 101% | -4.27% (inactive) | -5.24% (inactive) |
| CN(C)c1ccc(CNCCC2(O)CCOC(C)(C)C2)cc1 (stereo not given) | 89% | 86% (inactive) | 89% (inactive) | 95.3% (inactive) | 102% (inactive) | 7.18% (inactive) | 95% | 102% | -6.08% (inactive) | 1.64% (inactive) |
| Cc1nn(-c2ccccc2)c2c1C(c1c(C)[nH]c(C#N)c1C)C(C#N)=C(N)O2 (stereo not given) | 88% | 86.5% (inactive) | 88% (inactive) | 85.5% (inactive) | 92.7% (inactive) | -13.2% (inactive) | 106% | 92.7% | -4.13% (inactive) | -5.25% (inactive) |
| O=C(CSc1ncccn1)NCc1ccccc1 | 94% | 112% (inactive) | 94% (inactive) | 106% (inactive) | 105% (inactive) | 5.14% (inactive) | 100% | 105% | 4.4% (inactive) | -8.71% (inactive) |
| C=CCn1c(SCc2ccc(C#N)cc2)nnc1-c1cccc(Cl)c1 | 95.5% | 86% (inactive) | 95.5% (inactive) | 102% (inactive) | 80.2% (inactive) | -3.84% (inactive) | 84% | 80.2% | -2.21% (inactive) | -0.17% (inactive) |
| Cc1cc(Br)ccc1NC(=O)CNC(=O)CSc1n[nH]c(N)n1 | 110% | 89.5% (inactive) | 110% (inactive) | 99.3% (inactive) | 104% (inactive) | 16.3% (inactive) | 87.3% | 104% | -6.22% (inactive) | 8.41% (inactive) |
| Cc1cc(Nc2ccccc2)n(CCC#N)n1 | 83.5% | 84.5% (inactive) | 83.5% (inactive) | 105% (inactive) | 102% (inactive) | 9.18% (inactive) | 92.9% | 102% | -5.73% (inactive) | 7.7% (inactive) |
| O=C(Nc1ccccc1)N(O)c1ccc(Cl)cc1 | 93% | 79% (inactive) | 93% (inactive) | 88.5% (inactive) | 89.7% (inactive) | 11.8% (inactive) | 77.9% | 89.7% | -2.11% (inactive) | -4.5% (inactive) |
| COc1ccc(C2c3c(-c4ccccc4O)n[nH]c3C(=O)N2CCc2ccc(OC)c(OC)c2)cc1 (stereo not given) | 112% | 95.5% (inactive) | 112% (inactive) | 60.3% (inactive) | 68.5% (inactive) | 57.9% (active) | 10.6% | 68.5% | -2.89% (inactive) | 6.94% (inactive) |

| SMILES | viability [1] | Her2 level [2] | viability [3] | viability [4] | viability [5] | differential viability (reversal) ([6]; H69AR cells + 2 uM doxorubicin) | viability [6, 9] | viability [6, 10] | inhibition [7] | inhibition [8] |
| --- | --- | --- | --- | --- | --- | --- | --- | --- | --- | --- |
| CCOC(=O)c1cccc(NC(=O)CSc2nc3ccccc3c(=O)n2CC)c1 | 87% | 79% (inactive) | 87% (inactive) | 65% (inactive) | 71.1% (inactive) | 4.1% (inactive) | 67% | 71.1% | -3.95% (inactive) | 0.48% (inactive) |
| Cc1cnc(-c2nnc(N(C)C(=O)C3CCOC3)s2)cn1 (stereo not given) | 90.5% | 89.5% (inactive) | 90.5% (inactive) | 98.2% (inactive) | 101% (inactive) | 17% (inactive) | 84.4% | 101% | -1.45% (inactive) | -10.9% (inactive) |
| Cn1c(=O)c2c(nc(CN3CCCCC3)n2CCc2ccccc2)n(C)c1=O | 87% | 107% (inactive) | 87% (inactive) | 111% (inactive) | 91.9% (inactive) | -1.94% (inactive) | 93.9% | 91.9% | 2.27% (inactive) | 13.8% (inactive) |
| CCCc1nnc(NC(=O)CCC(=O)N2CCN(CCOc3ccc(C)cc3)CC2)s1 | 93.5% | 74% (inactive) | 93.5% (inactive) | 92% (inactive) | 93.2% (inactive) | -6.29% (inactive) | 99.4% | 93.2% | -4.03% (inactive) | -2.83% (inactive) |
| CN(C)C(=O)c1ccc(COc2ccccc2Br)o1 | 110% | 84% (inactive) | 110% (inactive) | 88.5% (inactive) | 90.7% (inactive) | 13% (inactive) | 77.8% | 90.7% | -9.05% (inactive) | 0.48% (inactive) |
| c1ccc2c(c1)CNC1(CCCCC1)C2 | 103% | 94.5% (inactive) | 103% (inactive) | 103% (inactive) | 102% (inactive) | 12.9% (inactive) | 88.6% | 102% | -8.63% (inactive) | 1.27% (inactive) |
| CCn1c(C(=O)OC)cc2c1ccn2-c1ccc(F)cc1 | 91% | 80.5% (inactive) | 91% (inactive) | 86.1% (inactive) | 83% (inactive) | 7.09% (inactive) | 75.9% | 83% | -5.13% (inactive) | -1.82% (inactive) |
| C=CCOc1ccccc1/C=c1\sc2nc(=O)c(C)nn2c1=O | 100% | 84% (inactive) | 100% (inactive) | 85.1% (inactive) | 72.6% (inactive) | -10.6% (inactive) | 83.1% | 72.6% | -8.27% (inactive) | 0.79% (inactive) |
| O=C1CC(c2ccccc2)n2nc(NC(=O)c3ccccn3)nc2N1 (stereo not given) | 104% | 78% (inactive) | 104% (inactive) | 84.3% (inactive) | 66.2% (inactive) | -18.7% (inactive) | 84.9% | 66.2% | -4.59% (inactive) | 4.6% (inactive) |
| COc1cccc(NC(=O)COc2ccccc2C(N)=O)c1 | 93.5% | 110% (inactive) | 93.5% (inactive) | 83.1% (inactive) | 105% (inactive) | 16% (inactive) | 88.7% | 105% | 0% (inactive) | -7.9% (inactive) |
| Nc1nnc(-c2ccccc2)c(-c2ccccc2)n1 | 96.5% | 90% (inactive) | 96.5% (inactive) | 86.4% (inactive) | 99.2% (inactive) | 5.16% (inactive) | 94% | 99.2% | -4.53% (inactive) | 7.42% (inactive) |
| CCCNC(=O)c1ccccc1NC(=O)CN(c1ccccc1OCC)S(C)(=O)=O | 87% | 111% (inactive) | 87% (inactive) | 112% (inactive) | 98.1% (inactive) | 7.5% (inactive) | 90.6% | 98.1% | -0.13% (inactive) | -2.33% (inactive) |
| CCC(C)(C(=O)NC1CCCC1)N(C(=O)c1cnccn1)c1c(C)n(C)n(-c2ccccc2)c1=O (stereo not given) | 97% | 124% (inactive) | 97% (inactive) | 94.4% (inactive) | 91.4% (inactive) | 0.145% (inactive) | 91.2% | 91.4% | 2.34% (inactive) | -7.38% (inactive) |
| O=c1[nH]c(N2CCc3ccccc32)nc2c1CCCC2 | 125% | 104% (inactive) | 125% (inactive) | 101% (inactive) | 104% (inactive) | 21.9% (inactive) | 81.8% | 104% | -1.87% (inactive) | -1.45% (inactive) |
| COCCNc1nc(SCC(=O)N2CCN(c3ccccc3)CC2)nc2ccccc12 | 72% | 81.5% (inactive) | 72% (inactive) | 84.4% (inactive) | 84.3% (inactive) | 10.4% (inactive) | 73.9% | 84.3% | -7.6% (inactive) | -1.48% (inactive) |
| COc1ccc2cc(C(c3nnnn3C3CCCCC3)N3CCCCCC3)c3nnnn3c2c1 (stereo not given) | 94% | 72.5% (inactive) | 94% (inactive) | 81.6% (inactive) | 64.3% (inactive) | -2.87% (inactive) | 67.2% | 64.3% | -4.8% (inactive) | -2.86% (inactive) |

— PubChem BioAssay
